From ChEMBL document CHEMBL3097989, “Antimicrobial activity of de novo designed cationic peptides against multi-resistant clinical isolates” (Eur J Med Chem, 2014)
Blank lines part the entries; values can stand above or below the compound they belong to. Active and inactive are the calls of the source. The rule behind the calls is not given here. Where a SMILES comes first, the peptide text is derived from it.

Tests used:
Acinetobacter sp. [1] = assay: Antibacterial activity against Acinetobacter sp. M9013 clinical isolate expressing blaOXA-51 and blaIMP gene by microdilution test; format: functional
In short: (§1)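 MIC by standard broth microdilution following CLSI recommendations, in Mueller Hinton broth supplemented with Ca²⁺ (20-25mg/L) and Mg²⁺ (10-12.5mg/L); peptides tested against a panel of multi-resistant clinical isolates plus ATCC reference strains.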

Acinetobacter sp. [2] = assay: Antibacterial activity against Acinetobacter sp. M5277 clinical isolate expressing blaPER gene by microdilution test; format: functional; in short: as §1
Enterococcus faecalis [3] = assay: Antibacterial activity against Enterococcus faecalis M6983 clinical isolate expressing vanA gene by microdilution test; format: functional; in short: as §1
Klebsiella pneumoniae [4] = assay: Antibacterial activity against Klebsiella pneumoniae M13540 clinical isolate expressing blaKPC-2 gene by microdilution test; format: functional; in short: as §1
Enterococcus faecalis [5] = assay: Antibacterial activity against Enterococcus faecalis M6534 clinical isolate expressing vanB gene by microdilution test; format: functional; in short: as §1
Acinetobacter sp. [6] = assay: Antibacterial activity against Acinetobacter sp. M9665 clinical isolate expressing blaOXA-51 gene by microdilution test; format: functional; in short: as §1
Enterococcus faecium [7] = assay: Antibacterial activity against Enterococcus faecium M6261 by microdilution test; format: functional; in short: as §1
Enterococcus faecalis [8] = assay: Antibacterial activity against Enterococcus faecalis M4992 clinical isolate expressing vanA gene by microdilution test; format: functional; in short: as §1
Acinetobacter sp. [9] = assay: Antibacterial activity against Acinetobacter sp. M7489 clinical isolate expressing blaOXA-51 and blaTEM gene by microdilution test; format: functional; in short: as §1
[10] = Toxicity in human RBC assessed as hemolytic activity relative to control; format: cell-based, Erythrocyte; settings: red blood cells (RBC), read-out: Activity
In short: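 Heparinized human whole blood diluted 3x in PBS and centrifuged 10 min at 1500 rpm, repeated three times. Cells resuspended to 10% (v/v), then diluted to about 0.5% (v/v). Peptides added at various concentrations for 30 min at 37 °C. Supernatant absorbance read at 550 nm. Lysis calculated against buffer (0%) and water (100%). Readings taken in triplicate and averaged.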

Pseudomonas aeruginosa [11] = assay: Antibacterial activity against Pseudomonas aeruginosa M11005 clinical isolate expressing blaKPC-2 gene by microdilution test; format: functional; in short: as §1
Enterococcus faecium [12] = assay: Antibacterial activity against Enterococcus faecium M2664 clinical isolate expressing vanA gene by microdilution test; format: functional; in short: as §1
Enterococcus faecium [13] = assay: Antibacterial activity against Enterococcus faecium M2481 clinical isolate expressing vanB gene by microdilution test; format: functional; in short: as §1
Enterococcus faecalis [14] = assay: Antibacterial activity against Enterococcus faecalis M4899 clinical isolate expressing vanB gene by microdilution test; format: functional; in short: as §1
Enterococcus gallinarum [15] = assay: Antibacterial activity against Enterococcus gallinarum M2685 clinical isolate expressing vanC1 and vanA gene by microdilution test; format: functional; in short: as §1
Pseudomonas aeruginosa [16] = assay: Antibacterial activity against Pseudomonas aeruginosa PCOS12 by microdilution test; format: functional
In short: (§2)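 MIC by standard broth microdilution following CLSI recommendations, in Mueller Hinton broth supplemented with Ca²⁺ (20-25 mg/L) and Mg²⁺ (10-12.5 mg/L); ATCC reference strains included in the panel.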

Pseudomonas aeruginosa [17] = assay: Antibacterial activity against Pseudomonas aeruginosa M7712 clinical isolate expressing blaSPM gene by microdilution test; format: functional; in short: as §2
Acinetobacter sp. [18] = assay: Antibacterial activity against Acinetobacter sp. M13523 clinical isolate expressing blaOXA-51 gene by microdilution test; format: functional; in short: as §1
Pseudomonas aeruginosa [19] = assay: Antibacterial activity against Pseudomonas aeruginosa M5470 by microdilution test; format: functional; in short: as §2
Enterococcus faecium [20] = assay: Antibacterial activity against Enterococcus faecium PZAP95 by microdilution test; format: functional; in short: as §1
Enterococcus faecium [21] = assay: Antibacterial activity against Enterococcus faecium M2304 clinical isolate expressing vanA gene by microdilution test; format: functional; in short: as §1
Pseudomonas aeruginosa [22] = assay: Antibacterial activity against Pseudomonas aeruginosa M7907 clinical isolate expressing blaPER gene by microdilution test; format: functional; in short: as §2
Enterococcus faecalis [23] = assay: Antibacterial activity against Enterococcus faecalis M4449 clinical isolate expressing vanA gene by microdilution test; format: functional; in short: as §1
Enterococcus gallinarum [24] = assay: Antibacterial activity against Enterococcus gallinarum M2723 clinical isolate expressing vanC1 and vanA gene by microdilution test; format: functional; in short: as §1
Pseudomonas aeruginosa [25] = assay: Antibacterial activity against Pseudomonas aeruginosa M7728 clinical isolate expressing blaIMP gene by microdilution test; format: functional; in short: as §2
Acinetobacter sp. [26] = assay: Antibacterial activity against Acinetobacter sp. M7978 clinical isolate expressing blaIMP-1 gene by microdilution test; format: functional; in short: as §1
Enterococcus faecium [27] = assay: Antibacterial activity against Enterococcus faecium M2619 clinical isolate expressing vanB gene by microdilution test; format: functional; in short: as §1
Klebsiella pneumoniae [28] = assay: Antibacterial activity against Klebsiella pneumoniae M9140 clinical isolate expressing blaCIT gene by microdilution test; format: functional; in short: as §1
Pseudomonas aeruginosa [29] = assay: Antibacterial activity against Pseudomonas aeruginosa M13513 clinical isolate expressing blaKPC-2 gene by microdilution test; format: functional; in short: as §1
Pseudomonas aeruginosa [30] = assay: Antibacterial activity against Pseudomonas aeruginosa M7723 clinical isolate expressing blaKPC-2 gene by microdilution test; format: functional; in short: as §2
Pseudomonas aeruginosa [31] = assay: Antibacterial activity against Pseudomonas aeruginosa M7525 clinical isolate expressing blaSPM gene by microdilution test; format: functional; in short: as §2
Acinetobacter sp. [32] = assay: Antibacterial activity against Acinetobacter sp. M5949 clinical isolate expressing blaOXA-23 and blaOXA-GVI gene by microdilution test; format: functional; in short: as §1
Escherichia coli = assay: Antibacterial activity against Escherichia coli ATCC 25922 by microdilution test; format: functional; in short: as §1
Pseudomonas aeruginosa [33] = assay: Antibacterial activity against Pseudomonas aeruginosa M5109 clinical isolate expressing blaVIM and blaGES-1 gene by microdilution test; format: functional; in short: as §2
Enterococcus faecalis [34] = assay: Antibacterial activity against Enterococcus faecalis M6383 clinical isolate expressing vanA gene by microdilution test; format: functional; in short: as §1
Klebsiella pneumoniae [35] = assay: Antibacterial activity against Klebsiella pneumoniae M9491 clinical isolate expressing blaMOX gene by microdilution test; format: functional; in short: as §1
Pseudomonas aeruginosa [36] = assay: Antibacterial activity against Pseudomonas aeruginosa M5200 clinical isolate expressing blaVIM and blaGES-1 gene by microdilution test; format: functional; in short: as §2
Acinetobacter sp. [37] = assay: Antibacterial activity against Acinetobacter sp. PFAV1 clinical isolate expressing blaOXA-51, blaOXA-58 and blaPER gene by microdilution test; format: functional; in short: as §1
Acinetobacter sp. [38] = assay: Antibacterial activity against Acinetobacter sp. M5179 clinical isolate expressing blaOXA-51 gene by microdilution test; format: functional; in short: as §1
Pseudomonas aeruginosa [39] = assay: Antibacterial activity against Pseudomonas aeruginosa ATCC 27853 by microdilution test; format: functional; in short: as §1
Klebsiella pneumoniae [40] = assay: Antibacterial activity against Klebsiella pneumoniae M9170 clinical isolate expressing blaOXA-GIII gene by microdilution test; format: functional; in short: as §1
Acinetobacter sp. [41] = assay: Antibacterial activity against Acinetobacter sp. M5282 clinical isolate expressing blaOXA-51 gene by microdilution test; format: functional; in short: as §1
Klebsiella pneumoniae [42] = assay: Antibacterial activity against Klebsiella pneumoniae PFAV3 by microdilution test; format: functional; in short: as §1
Enterococcus faecalis [43] = assay: Antibacterial activity against Enterococcus faecalis ATCC 29212 by microdilution test; format: functional; in short: as §1
Enterococcus faecalis [44] = assay: Antibacterial activity against Enterococcus faecalis ATCC 51299 clinical isolate expressing vanB gene by microdilution test; format: functional; in short: as §1
Staphylococcus warneri = assay: Antibacterial activity against Staphylococcus warneri M6823 clinical isolate expressing mecA gene by microdilution test; format: functional; in short: as §2
Staphylococcus cohnii = assay: Antibacterial activity against Staphylococcus cohnii M6767 clinical isolate expressing mecA gene by microdilution test; format: functional; in short: as §2
Staphylococcus aureus [45] = assay: Antibacterial activity against Staphylococcus aureus ATCC 29213 by microdilution test; format: functional; in short: as §2
Staphylococcus aureus [46] = assay: Antibacterial activity against Staphylococcus aureus M6794 clinical isolate expressing mecA gene by microdilution test; format: functional; in short: as §2

MIC90 (Acinetobacter sp. [1]): inactive | MIC90 (Acinetobacter sp. [2]): inactive | MIC90 (Enterococcus faecalis [3]): inactive | MIC90 (Klebsiella pneumoniae [4]): inactive | MIC90 (Enterococcus faecalis [5]): inactive | MIC90 (Acinetobacter sp. [6]): inactive | MIC90 (Enterococcus faecium [7]): inactive | MIC90 (Enterococcus faecalis [8]): inactive | MIC90 (Acinetobacter sp. [9]): inactive | MIC90 (Pseudomonas aeruginosa [11]): inactive | MIC90 (Enterococcus faecium [12]): inactive | MIC90 (Enterococcus faecium [13]): inactive | MIC90 (Enterococcus faecalis [14]): inactive | MIC90 (Enterococcus gallinarum [15]): inactive | MIC90 (Pseudomonas aeruginosa [16]): inactive | MIC90 (Pseudomonas aeruginosa [17]): inactive | MIC90 (Acinetobacter sp. [18]): inactive | MIC90 (Pseudomonas aeruginosa [19]): inactive | MIC90 (Enterococcus faecium [20]): inactive | MIC90 (Enterococcus faecium [21]): inactive | MIC90 (Pseudomonas aeruginosa [22]): inactive | MIC90 (Enterococcus faecalis [23]): inactive | MIC90 (Enterococcus gallinarum [24]): inactive | MIC90 (Pseudomonas aeruginosa [25]): inactive | MIC90 (Acinetobacter sp. [26]): inactive | MIC90 (Enterococcus faecium [27]): inactive | MIC90 (Klebsiella pneumoniae [28]): inactive | MIC90 (Pseudomonas aeruginosa [29]): inactive | MIC90 (Pseudomonas aeruginosa [30]): inactive | MIC90 (Pseudomonas aeruginosa [31]): inactive | MIC90 (Acinetobacter sp. [32]): inactive | MIC90 (Escherichia coli): inactive | MIC90 (Pseudomonas aeruginosa [33]): inactive | MIC90 (Enterococcus faecalis [34]): inactive | MIC90 (Klebsiella pneumoniae [35]): inactive | MIC90 (Pseudomonas aeruginosa [36]): inactive | MIC90 (Acinetobacter sp. [37]): inactive | MIC90 (Acinetobacter sp. [38]): inactive | MIC90 (Pseudomonas aeruginosa [39]): inactive | MIC90 (Klebsiella pneumoniae [40]): inactive | MIC90 (Acinetobacter sp. [41]): inactive | MIC90 (Klebsiella pneumoniae [42]): inactive | MIC90 (Enterococcus faecalis [43]): inactive | MIC90 (Enterococcus faecalis [44]): inactive
Compound: H-FGKEKKAWWRRRKWLK-NH2
hemolysis [10]: 1.5%

MIC90 (Klebsiella pneumoniae [4]): inactive | MIC90 (Staphylococcus warneri): inactive | MIC90 (Staphylococcus cohnii): inactive | MIC90 (Pseudomonas aeruginosa [29]): inactive | MIC90 (Staphylococcus aureus [45]): inactive | MIC90 (Escherichia coli): inactive | MIC90 (Pseudomonas aeruginosa [39]): inactive | MIC90 (Staphylococcus aureus [46]): inactive
Compound: CC[C@H](C)[C@H](NC(=O)[C@H](CCCCN)NC(=O)[C@H](CCCNC(=N)N)NC(=O)[C@H](CC(N)=O)NC(=O)CNC(=O)[C@H](CCCNC(=N)N)NC(=O)[C@H](Cc1ccccc1)NC(=O)[C@@H](NC(=O)[C@H](CS)NC(=O)[C@H](Cc1cnc[nH]1)NC(=O)[C@H](CC(C)C)NC(=O)[C@@H]1CCCN1C(=O)[C@H](CCC(N)=O)NC(=O)[C@@H]1CCCN1C(=O)[C@@H](NC(=O)[C@H](CC(N)=O)NC(=O)[C@@H]1CCCN1C(=O)[C@H](CC(C)C)NC(=O)CNC(=O)[C@@H](NC(=O)CNC(=O)[C@H](CO)NC(=O)[C@H](CC(C)C)NC(=O)[C@H](CC(C)C)NC(=O)[C@H](CC(=O)O)NC(=O)[C@H](CS)NC(=O)[C@@H](NC(=O)[C@@H](N)[C@@H](C)O)[C@@H](C)O)C(C)C)C(C)C)C(C)C)C(=O)N[C@@H](CCCCN)C(=O)N[C@@H](Cc1c[nH]c2ccccc12)C(N)=O (H-TTCDLLSGVGLPNVPQPLHCVFRGNRKIKW-NH2)
hemolysis [10]: 1.72%
